The values that follow come from the RNAGym collection of RNA variant scans (doi:10.1126/science.aae0568).

Fewer inactive variants are shown than the library holds.

The chains are these.
B1: tRNA (parent)
chain: GUUCCGUUGGCGUAAUGGUAACGCGUCUCCCUCCUAAGGAGAAGACUGCGGGUUCGAGUCCCGUACGGAACG

The data set covers variants of B1. Put plainly: yeast fitness relative to wild type (ratio to wild type); higher = fitter; tRNA-Arg(CCU), competitive growth, 37 C, YPD. Put shortly:
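The tRNA-Arg(CCU) gene variants were made by chemical synthesis with a 3% per-site mutation rate at 69 sites and inserted at the native genomic locus of Saccharomyces cerevisiae. After pooling, the strains were competed in YPD at 37°C for 24 hours in six parallel replicates. Gene amplicons from the start population and each end population were read by 100-nucleotide paired-end sequencing, and Darwinian fitness relative to wild type was taken from genotype frequency changes. Genotypes needed ≥ 100 starting reads, and estimates < 0.5 were set to 0.5.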
As for GUUCCGUUGGCGUAAUGGUAACGCGUGUCCCUCCUAAGGAGAAGACUGCGGGUUAGAGUCCCGUACGGAUCG [C27G C55A A70U], the yeast fitness is at most 0.5. With GUUCCGUUGGCGUAAUGGUAACGCGUGUCCCUCCUAAGGAGAAGACUGCCGGUUCGAGUGCCGUACGGAACG [C27G G50C C60G] the figure was at most 0.5; with GUUCCGUUGGCGUAAUGGUAACGCGUGUCCCUCCUAAGGAGAAGACUGUGGGUGCGAGUCCCGUACGGAACG [C27G C49U U54G], at most 0.5; with GUUCCGUUGGCGUAAUGGUAACGCGUGUCCCUCCUAAGAAGAAGAUUGCGGGUUCGAGUCCCGUACAGAACG [C27G G39A C46U G67A], 0.581. As for GUUCCGUUGGCGUAAUGGUAACGCGUGUCCCUCCUAAGGAGAAGACUGCAGGUUCGAGUCCCGUACGGAACG [C27G G50A], the yeast fitness was determined as 0.654. The figure for GUUCCGUUGGCGUAAUGGUAACGCGUGUCCCUCCUAAGAAGAAGAUUGCGGGUUCGAGUCCCGUACGAAACG [C27G G39A C46U G68A] is at most 0.5; for GUUCCGUUGGCGUAAUGGUAACGCGUGUCCCUCCUAAGGAGAAGACUGCGGGUUCAAGUCCCGUACGGAUCG [C27G G56A A70U] it is 0.531. With GUUCCGUUGGCGUAAUGGUAACGCGUGUCCCUCCUAAGGAAAAGACUGCGGGUUCGCGUCCAGUACGGAACG [C27G G41A A57C C62A] the figure was at most 0.5. The figure for GUUCCGUUGGCGUAAUGGUAACGCGUGUCCCUCCUAAGAAGAAGACUGCGGGUUCGAGUCCCGUACAGAACG [C27G G39A G67A] is 0.59. As to GUUCCGUUGGCGUAAUGGUAACGCGUGUCCCUCCUAAGGAGAAGACUGCGGGUUAGAGUCCCGUAUGGAACG [C27G C55A C66U], the yeast fitness was 0.545. GUUCCGUUGGCGUAAUGGUAACGCGUGUCCCUCCUAAGGACAAGACUGCGGGUUCGAGUCCCGUACGCAACG [C27G G41C G68C]: the yeast fitness was found to be 0.626. The figure for GUUCCGUUGGCGUAAUGGUAACGCGUGUCCCUCCUAAGGAGAAGACUGUGGGUUCGAGUCCCGUACGGAACG [C27G C49U] is 0.614; for GUUCCGUUGGCGUAAUGGUAACGCGUGUCCCUCCUAAGGAGAAGACUGGGGGUUCGAGUCCCGUACGGAACG [C27G C49G] it is 0.621. As to GUUCCGUUGGCGUAAUGGUAACGCGUGUCCCUCCUAAGGAGAAGAUUGCGGGUUCGAGUCGCGUACGUAACG [C27G C46U C61G G68U], the yeast fitness is at most 0.5. GUUCCGUUGGCGUAAUGGUAACGCGUGUCCCUCCUAAGGACAAGACUGCGGGUUCGAGUCCCGUAUGGAACG [C27G G41C C66U]: the yeast fitness worked out at 0.747. With GUUCCGUUGGCGUAAUGGUAACGCGUGUCCCUCCUAAGCAGAAGACUGCGGGUUCGAGUCUCGUACGGAACG [C27G G39C C61U], the yeast fitness amounted to 0.577. With GUUCCGUUGGCGUAAUGGUAACGCGUGUCCCUCCUAAGGAGAAGACUCCGGGUUCGAGUCCCGUACGGGACG [C27G G48C A69G] the figure was at most 0.5; with GUUCCGUUGGCGUAAUGGUAACGCGUGUCCCUCCUAAGGAGAAGACUGUGGGUUCGAGUCCCGUUCGGAACG [C27G C49U A65U], at most 0.5. The figure for GUUCCGUUGGCGUAAUGGUAACGCGUGUCCCUCCUAAGGAGAAGAUUGCGGGUCCGAGUCCCGUACGGAACG [C27G C46U U54C] is 0.738; for GUUCCGUUGGCGUAAUGGUAACGCGUGUCCCUCCUAAGGAGAAGAUUGCGGGUUCGAGUUCCGUACGGAACG [C27G C46U C60U] it is 0.626. With GUUCCGUUGGCGUAAUGGUAACGCGUGUCCCUCCUAAGAAGAAGACUGCGGGUUCGAGUCGGGUACGGAACG [C27G G39A C61G C62G] the figure was at most 0.5; with GUUCCGUUGGCGUAAUGGUAACGCGUGUCCCUCCUAAGAAGAAGAUUGCGGGUUCGAGUCCCGUAUGGAACG [C27G G39A C46U C66U], at most 0.5; with GUUCCGUUGGCGUAAUGGUAACGCGUGUCCCUCCUAAGGACAAGACUGCGGGUUCGAGUCCCGUACGGAACG [C27G G41C], 1.01. As for GUUCCGUUGGCGUAAUGGUAACGCGUGUCCCUCCUAAGGAGAACGCUGCGGGUUCGAGUCCCGGACGGAACG [C27G G44C A45G U64G], the yeast fitness is at most 0.5. Regarding GUUCCGUUGGCGUAAUGGUAACGCGUGUCCCUCCUAAGGAGAAGACUCCGGGUUCGAGUCCCGUACGGAACG [C27G G48C], the yeast fitness is 0.632. Consider GUUCCGUUGGCGUAAUGGUAACGCGUGUCCCUCCUAAGGAGAAGACUACGGGUUCGAGUCCCGUACGGAACG [C27G G48A], for which the yeast fitness worked out at 0.565. With GUUCCGUUGGCGUAAUGGUAACGCGUGUCCCUCCUAAGGAGAAGACUGCGGGUUCAAGUCCCGUACGGAACG [C27G G56A] the figure was 0.614. In the case of GUUCCGUUGGCGUAAUGGUAACGCGUGUCCCUCCUAAGGAGAAGACUGAGGGUUCGUGUCCCGUACGGAACG [C27G C49A A57U], the yeast fitness is at most 0.5.

On to GUUCCGUUGGCGUAAUGGUAACGCGUGUCCCUCCUAAGGAGAAGACUGAGGGUUCGACUCCCGUACGGAACG [C27G C49A G58C], for which the yeast fitness was at most 0.5. With GUUCCGUUGGCGUAAUGGUAACGCGUGUCCCUCCUAAGGAGAAGAUUGCGGGUUCGAGUUCCGUACGGUACG [C27G C46U C60U A69U], the yeast fitness is at most 0.5.

With GUUCCGUUGGCGUAAUGGUAACGCGUGUCCCUCCUAACGAGAAGACUGCGGGUUUGAGUCCCGUACGGAACG [C27G G38C C55U], the yeast fitness is at most 0.5. Take GUUCCGUUGGCGUAAUGGUAACGCGUGUCCCUCCUAAGGAGAACGCUGCGGGUUCGAGUCCCGUGCGGAACG [C27G G44C A45G A65G]: the yeast fitness is at most 0.5. With GUUCCGUUGGCGUAAUGGUAACGCGUGUCCCUCCUAAGGAGAAGACUCCGGGUUCCAGUCCCGUACGGAACG [C27G G48C G56C] the figure was at most 0.5; with GUUCCGUUGGCGUAAUGGUAACGCGUGUCCCUCCUAAGGAGAAGAUUGCAGGUUCGAGUCCCGUAUGGAACG [C27G C46U G50A C66U], at most 0.5. Turning to GUUCCGUUGGCGUAAUGGUAACGCGUGUCCCUCCUAAGGAGAAGAUUGCGGGUUCGAGUCCUGUACGCAACG [C27G C46U C62U G68C], the yeast fitness is at most 0.5.

Turning to GUUCCGUUGGCGUAAUGGUAACGCGUGUCCCUCCUAAAGAGAAGACUGCGGGUUCGAGUCCCGUACUGAACG [C27G G38A G67U], the yeast fitness is at most 0.5. As to GUUCCGUUGGCGUAAUGGUAACGCGUGUCCCUCCUAAGGAGAAGAUUGCGGGUUCGAGUCCCGUACGGAGCG [C27G C46U A70G], the yeast fitness worked out at 0.727.
